Blank lines part the entries; values can stand above or below the molecule they belong to.
What was measured:
[1] = biological target: TTR in human blood plasma (Homo sapiens, UniProt P02766); assay: covalent modification of TTR in human blood plasma ex vivo; assay type: binding; conditions: compound 10.8 μM, 37 °C, maximum 50% (2/4 subunits)
Outline: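 Test compound at 10.8 μM final, from DMSO stock, incubated with human plasma (TTR 3.6–5.4 μM) for 24 h at 37 °C with rocking. Plasma pre-cleared on plain sepharose for 1 h at 4 °C. TTR immunocaptured on anti-TTR sepharose for 20 min at 4 °C, then washed with Tris-saline ± 0.05% saponin. Eluted with 100 mM triethylamine, pH 11.5. C18 RP-HPLC, 45-min 0.1% TFA water→acetonitrile gradient; at most 2/4 subunits modifiable.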

recombinant WT-TTR = recombinant WT-TTR (Homo sapiens, UniProt P02766); assay: conjugation of recombinant WT-TTR by RP-HPLC; assay type: binding; conditions: for conjugation half-life (t50) with WT-TTR: recombinant WT-TTR, C18-RP-HPLC
K15A-TTR [2] = biological target: T1, K15A-TTR (Homo sapiens, UniProt P02766, K35A); assay: reaction with K15A-TTR homotetramer by RP-HPLC; assay type: binding; conditions: compound 7.2 μM, 18 h, 25 °C
K15A-TTR [3] = biological target: T1, K15A-TTR; assay: non-covalent binding to K15A-TTR; conditions: out of a maximum of 2 eq.; immunocapture, high-pH dissociation, HPLC
K15A-TTR [4] = biological target: T1, K15A-TTR; assay: K15A-TTR fibril formation at pH 4.4 with non-covalent stabilizers; assay type: biochemical; conditions: compound 7.2 μM, 72 h
[5] = test system: IMR-32 human neuroblastoma cells; conditions: cited from earlier work

% Modification of TTR subunits in Human Blood Plasma [1]: 49% (±0.7%)
conjugation half-life (t50) with WT-TTR (recombinant WT-TTR): 5 to 15 min
SMILES: Cc1cc(/C=C/c2cccc(C(=O)Oc3ccccc3[N+](=O)[O-])c2)cc(C)c1O [Compound 3]

reaction with K15A-TTR (K15A-TTR [2]): no reaction could be detected
equivalents non-covalently bound to K15A-TTR homotetramer (K15A-TTR [3]): 1.4 eq.
SMILES: Cc1cc(/C=C/c2cccc(C(=O)Oc3ccc(F)cc3)c2)cc(C)c1O [Compound 4]

reaction with K15A-TTR (K15A-TTR [2]): more non-chemoselective conjugation
SMILES: Cc1cc(/C=C/c2ccc(C(=O)Oc3ccccc3[N+](=O)[O-])cc2)cc(C)c1O [Compound 6]

conjugation yield with WT-TTR (recombinant WT-TTR; WT-TTR […], compound 7.2 μM, 18 h, 25 °C): lower modification yield
SMILES: Cc1cc(/C=C/c2ccc(C(=O)Oc3ccc(F)cc3)cc2)cc(C)c1O [Compound 7]

Second part, the molecule before the results:

SMILES: O=C(Sc1ccccc1)c1cccc(/C=C/c2cc(Br)c(O)c(Br)c2)c1 [Compound 1]
% Modification of TTR subunits in Human Blood Plasma [1]: 36% (±0.4%)
conjugation half-life (t50) with WT-TTR (recombinant WT-TTR): 143 min

SMILES: Cc1cc(/C=C/c2cccc(C(=O)Sc3ccccc3)c2)cc(C)c1O [Compound 2]
% Modification of TTR subunits in Human Blood Plasma [1]: 48% (±1.3%)
conjugation half-life (t50) with WT-TTR (recombinant WT-TTR): 5 to 15 min

SMILES: Cc1cc(/C=C/c2cccc(C(=O)O)c2)cc(C)c1O [Compound 8]
stabilization of K15A-TTR against fibril formation (K15A-TTR [4]): additional stabilization of K15A-TTR was observed

SMILES: Cc1cc(/C=C/c2ccccc2)cc(C)c1O [Compound 9]
stabilization of K15A-TTR against fibril formation (K15A-TTR [4]): additional stabilization of K15A-TTR was observed

SMILES: Oc1ccc(/C=C/c2cc(O)cc(O)c2)cc1 [resveratrol]
prevention of amyloid-formation-associated cytotoxicity [5]: known to prevent amyloid-formation-associated cytotoxicity

— article PMC3107129 (Nature chemical biology, 2010)
